This is an account of results in ChEMBL document CHEMBL4052821, “Chemical Modification for Proteolytic Stabilization of the Selective αvβ3 Integrin RGDechi Peptide: in Vitro and in Vivo Activities on Malignant Melanoma Cells” (J Med Chem, 2017).

Activity calls are given as the source filed them. The rule behind the calls is not given here. Where a SMILES comes first, the peptide text is derived from it.

Data set [1] in a line: (§1) Antiadhesive activity in alphavbeta3 integrin overexpressing human WM266 cells assessed as inhibition of cell binding to anti-alphaVbeta3 antibody at 50 uM after 1 hr by crystal violet staining-based assay relative to control. The format is functional. The note with it: WM266, 1 h. The method in brief: (§2)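 Plates coated with anti-αvβ3 antibody LM609 (10 μg/mL). WM266 cells (1.5 × 10^4/well) incubated with peptide (50 μM) for 1 h. Nonadherent cells washed off, adherent cells measured by crystal violet optical density as % of untreated control. At least three independent experiments in duplicate.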

A short description of data set [2]: Antimigratory activity in alphavbeta3 integrin overexpressing human WM266 cells at 50 uM after 24 hrs by wound healing assay relative to control. In kind it is functional. The procedure, abridged: (§3)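 Confluent WM266 monolayers scratched with a pipette tip, washed with PBS, then given medium containing peptide (50 μM). Phase-contrast images taken at 0, 24 and 48 h. Wound width expressed as % of the 0 h value. Three experiments in triplicate.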

Data set [3] in a line: In vivo tumor uptake in CD1 nu/nu athymic mouse xenografted with alphavbeta3 integrin overexpressing human WM266 cells using NIR750 labeled compound at 1 nmol, iv after 3 to 24 hrs by fluorescence molecular tomography. The format is ADME, organism-based, Neoplasm. The method in brief:
(§4)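 Peptides conjugated to VivoTag-S 750 NHS ester. 10 × 10^6 WM266 cells implanted in the right flank of CD1 nu/nu mice, fed alfalfa-free chow. At about 0.5 cm3 tumour volume, 1 nmol conjugate given i.v. (3 mice/group) under isoflurane. Whole-body FMT imaging at 3, 5 and 24 h, reported as tumour ROI counts/energy. Tumours excised at 24 h for ex vivo FMT.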
(A xenograft is tissue or cells of one species grown in another, often human tumour cells in immunodeficient mice.)

In data set [4] the test system is HeLa. Description: Antiadhesive activity in alphavbeta5 integrin overexpressing human HeLa cells assessed as inhibition of cell binding to anti-alphaVbeta5 antibody at 50 uM by RTCA cell index slope-based assay.
In data set [5] the test system is Serum. Description: Metabolic stability in human serum at 1 mg/ml after 3 to 24 hrs by RP-HPLC method. The format is ADME, cell-free. The procedure, abridged:
(§5)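 Peptide solution (1 mg/mL, 160 μL) mixed with 400 μL human serum at 37 °C. Aliquots taken at 1, 2, 4, 8, 24 and 48 h were quenched with 15% TFA and centrifuged. Supernatants analysed by LC–MS, following loss of the intact-peptide peak.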

A short description of data set [6]: (§6) Antiadhesive activity in alphavbeta3 integrin overexpressing human WM266 cells assessed as inhibition of cell adhesion onto vitronectin preincubated for 30 mins followed by cell seeding on vitronectin measured after 1 hr by crystal violet staining-based assay. The format is functional. The method in brief:
(§7)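 Dose–response adhesion: WM266 cells preincubated with increasing peptide concentrations, then seeded on plates precoated with vitronectin or fibronectin (10 μg/mL). Adherent cells quantified after 1 h by crystal violet staining as % of untreated control. IC50 derived from this curve; means ± SE of three independent experiments in triplicate.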

For data set [7], the system named is WM266. Description: Antiinvasive activity in alphavbeta3 integrin overexpressing human WM266 cells at 50 uM after 18 hrs by Transwell assay relative to control. The format is functional, cell-based. The procedure, abridged: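 Transwell inserts (8 μm) coated with ECL Cell Attachment. EDTA-detached WM266 cells (1 × 10^5, serum-free RPMI) with peptide (50 μM) in the upper chamber, 10% FBS RPMI below. Incubated 18 h at 37 °C. Invaded cells formalin-fixed, crystal violet stained and counted in four fields per chamber. Duplicate chambers.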

A short description of data set [8]: (§8) Antiadhesive activity in alphavbeta3 integrin overexpressing human WM266 cells assessed as inhibition of cell adhesion onto fibronectin preincubated for 30 mins followed by cell seeding on fibronectin measured after 1 hr by crystal violet staining-based assay. The format is functional. The method in brief:
as §7

Data set [9] in a line: Antimigratory activity in alphavbeta3 integrin overexpressing human WM266 cells at 50 uM after 48 hrs by wound healing assay relative to control. In kind it is functional. The procedure, abridged:
as §3

The test system of data set [10] is WM266. Description: (§9) Antiadhesive activity in alphavbeta3 integrin overexpressing human WM266 cells assessed as inhibition of cell adhesion onto vitronectin at 50 uM preincubated for 30 mins followed by cell seeding on vitronectin by RTCA relative to control. The format is functional. The procedure, abridged: (§10)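 WM266 cells (4 × 10^4, RPMI/10% FBS) preincubated 30 min at 4 °C with peptide (50 μM) in adhesion buffer, then seeded on wells coated overnight at 4 °C with 10 μg/mL matrix and blocked with 1.5% BSA. Impedance cell index read every minute over 0–24 h. Adhesion rate taken as slope between two time points, expressed as % of untreated control.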

In data set [11] the test system is WM266. The description is as §1. In kind it is functional. The procedure, abridged: as §2
Data set [12] relates to WM266. As to the kind of experiment: (§11) Antiadhesive activity in alphavbeta3 integrin overexpressing human WM266 cells assessed as inhibition of cell adhesion onto fibronectin at 50 uM preincubated for 30 mins followed by cell seeding on fibronectin by RTCA relative to control. The format is functional. The method in brief:
as §10

A short description of data set [13]: as §9. The format is functional. The procedure, abridged: as §10
Data set [14] can be described thus: as §11. The format is functional. The method in brief: as §10
Data set [15] relates to WM266. The data set is described as §6. The format is functional. The method in brief:
as §7

For data set [16], the system named is WM266. The data set is described as §8. In kind it is functional. The method in brief: as §7
In data set [17] the test system is Serum. Description: Metabolic stability in human serum at 1 mg/ml after 48 hrs by RP-HPLC method. In kind it is ADME, cell-free. The procedure, abridged: as §5
The test system of data set [18] is WM266. As to the kind of experiment: Antiadhesive activity in alphavbeta3 integrin overexpressing human WM266 cells assessed as inhibition of cell adhesion onto collagen 1 at 50 uM preincubated for 30 mins followed by cell seeding on collagen 1 by RTCA. In kind it is functional, cell-based. The procedure, abridged:
as §10

Data set [19] can be described thus: Ex vivo tumor uptake in CD1 nu/nu athymic mouse xenografted with alphavbeta3 integrin overexpressing human WM266 cells using NIR750 labeled compound at 1 nmol, iv after 24 hrs by fluorescence molecular tomography. In kind it is ADME, organism-based, Neoplasm. The procedure, abridged:
as §4

The target in data set [20] is Integrin alpha-V/beta-3 (Homo sapiens) (UniProt P05106+P06756). As to the kind of experiment: Competitive binding affinity to alphavbeta3 integrin in human WM266 cells using NIR750-labeled compound at 1 nmole after 1 hr in presence of excess of unlabeled compound by DAPI staining-based confocal microscopic method. The format is cell-based. The procedure, abridged: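 WM266 cells on coverslips incubated with 1 nmol NIR750-labelled peptide in DPBS/5% FBS for 1 h at 4 °C. For competition, cells were first preincubated 1 h at 4 °C with 1000-fold excess unlabelled parent. Cells fixed, DAPI-stained and immunostained for αvβ3, then imaged by confocal microscopy. Colocalization scored by Manders' coefficients.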

For orientation: inhibition means the relative decrease from the control value, in per cent. For orientation: IC50 means the concentration that gives 50% inhibition. As to `CSCC[C@H](NC(=O)CC[C@@H]1NC(=O)[C@H](CC(=O)O)NC(=O)CNC(=O)[C@H](CCCNC(=N)N)NC(=O)[C@H](CCCCN)NC1=O)C(=O)N[C@@H](CC(=O)O)C(=O)N[C@@H](CC(=O)O)C(=O)N1CCC[C@H]1C(=O)NCC(=O)N[C@@H](CCCNC(=N)N)C(=O)N[C@@H](CC(N)=O)C(=O)N1CCC[C@H]1C(=O)N[C@@H](Cc1cnc[nH]1)C(=O)N[C@@H](CCCCNC(N)=O)C(=O)NCC(=O)N1CCC[C@H]1C(=O)N[C@@H](C)C(=O)N[C@H](C(=O)O)[C@@H](C)O` (HELM PEPTIDE1{M.D.D.P.G.R.N.P.H.[NC(=O)NCCCC[C@H](N[*:1])C(=O)[*:2]].G.P.A.T}|PEPTIDE2{R.G.D.E.K}$PEPTIDE1,PEPTIDE2,1:R1-4:R3|PEPTIDE2,PEPTIDE2,1:R1-5:R2$$$V2.0), the inhibition at 50 µM in data set [1] was 40%. The Activity was determined as 31% in [2] and 20% in [9]. Moreover, the Drug uptake entry in data set [3] is “Active”. Also, the inhibition entry in data set [4] is “inactive”. Besides, the Stability entry in [5] is on record as “Unstable”. The IC50 was 25.5 µM in data set [6] and 53 µM in data set [8]. Further, the outcome in data set [7] was Active.

With `N=C(N)NCCC[C@@H]1NC(=O)CNC(=O)[C@H](CC(=O)O)NC(=O)[C@@H](Cc2ccccc2)NC(=O)[C@H](CCCCN)NC1=O`, the inhibition result in data set [10], in data set [11], in data set [12] and in [4] was “Active” in each case. Moreover, the outcome in [7] was Active.

Take `CSCC[C@H](NC(=O)CC[C@@H]1NC(=O)[C@H](CC(=O)O)NC(=O)CNC(=O)[C@H](CCCNC(=N)N)NC(=O)[C@H](CCCCN)NC1=O)C(=O)N[C@@H](CC(=O)O)C(=O)N[C@@H](CC(=O)O)C(=O)N1CCC[C@H]1C(=O)NCC(=O)N[C@@H](CCCNC(=N)N)C(=O)N[C@@H](CC(N)=O)C(=O)N1CCC[C@H]1C(=O)N[C@@H](Cc1cnc[nH]1)C(=O)N[C@@H](CCCCNC(N)=O)C(=O)NCC(=O)N1CCC[C@H]1CN[C@@H](C)C(=O)N[C@H](C(=O)O)[C@@H](C)O` (HELM PEPTIDE1{M.D.D.P.G.R.N.P.H.[NC(=O)NCCCC[C@H](N[*:1])C(=O)[*:2]].G.[C[C@H](NC[C@@H]1CCCN1[*:1])C(=O)N[C@H](C(=O)O)[C@@H](C)O]}|PEPTIDE2{R.G.D.E.K}$PEPTIDE1,PEPTIDE2,1:R1-4:R3|PEPTIDE2,PEPTIDE2,1:R1-5:R2$$$V2.0): the values for the inhibition at 50 µM in [13], in data set [1] and in [14] were 55%, 40% and 33%, respectively. In addition, the figures for the Activity in data set [2] and in data set [9] were 54% and 33%, respectively. Moreover, the Drug uptake entry in data set [3] and in [19] was “Active” each time. Also, the inhibition result in [4] and in data set [18] was “inactive” throughout. Further, the inhibition result in data set [15] and in [16] was “Dose-dependent effect” each time. Also, the IC50 in data set [6] was determined as 5.2 µM; in data set [8], 20.7 µM. Also, the result in [7] and in data set [20] was Active. The Stability entry in data set [17] is “Stable”.
